Experimental data published in ChEMBL document CHEMBL1125194, “Probing the bradykinin receptor: mapping the geometric topography using ethers of hydroxyproline in novel peptides” (J Med Chem, 1991).

Tests used:
[1] = Binding affinity of compound was measured for bradykinin receptor in guinea pig ileum; type: tissue-based, Cavia porcellus
[2] = Antagonistic activity of compound was measured in SV-T2 cells; type: functional, cell-based; details: Mus musculus, read-out: pA2 (converted)
In short: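 SV-T2 fibroblasts, which express only B2 receptors. Antagonism of bradykinin-stimulated prostaglandin synthesis was measured and expressed as pA2. Agonist activity was also checked at concentrations up to 10 μM.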

[3] = Antagonistic activity of compound was measured for bradykinin receptor in guinea pig ileum; type: functional, tissue-based; details: Cavia porcellus, read-out: pA2 (converted)
In short: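 Guinea pig ileal longitudinal muscle strips, which express only B2 receptors. Cumulative bradykinin dose-response curves were run without and with increasing antagonist concentrations (0.1-0.3 μM), and antagonism was expressed as pA2. Agonist activity was also checked at concentrations up to 10 μM.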

| SMILES | Ki [1] | Kb [2] | Kb [3] |
| --- | --- | --- | --- |
| CO[C@H]1C[C@@H](C(=O)N2Cc3ccccc3C[C@H]2C(=O)N[C@@H](CCCN=C(N)N)C(=O)O)N(C(=O)[C@H](CO)NC(=O)[C@@H](NC(=O)CNC(=O)[C@@H]2C[C@H](O)CN2C(=O)[C@@H]2CCCN2C(=O)[C@H](CCCN=C(N)N)NC(=O)[C@H](N)CCCN=C(N)N)c2cccs2)C1 | 102 nM | 251 nM | 8910 nM |
| NC(N)=NCCC[C@@H](N)C(=O)N[C@@H](CCCN=C(N)N)C(=O)N1CCC[C@H]1C(=O)N1C[C@H](O)C[C@H]1C(=O)NCC(=O)N[C@@H](Cc1ccccc1)C(=O)N[C@@H](CO)C(=O)N[C@H](Cc1ccccc1)C(=O)N[C@@H](Cc1ccccc1)C(=O)N[C@@H](CCCN=C(N)N)C(=O)O | 57.9 nM | 10 nM | 1510 nM |
| CCCO[C@H]1C[C@@H](C(=O)N2Cc3ccccc3C[C@H]2C(=O)N[C@@H](CCCN=C(N)N)C(=O)O)N(C(=O)[C@H](CO)NC(=O)[C@@H](NC(=O)CNC(=O)[C@@H]2C[C@H](O)CN2C(=O)[C@@H]2CCCN2C(=O)[C@H](CCCN=C(N)N)NC(=O)[C@H](N)CCCN=C(N)N)c2cccs2)C1 | 144 nM | 158 nM | 5750 nM |
| CCCO[C@@H]1C[C@@H](C(=O)N2Cc3ccccc3C[C@H]2C(=O)N[C@@H](CCCN=C(N)N)C(=O)O)N(C(=O)[C@H](CO)NC(=O)[C@@H](NC(=O)CNC(=O)[C@@H]2C[C@H](O)CN2C(=O)[C@@H]2CCCN2C(=O)[C@H](CCCN=C(N)N)NC(=O)[C@H](N)CCCN=C(N)N)c2cccs2)C1 | 0.77 nM | 1.58 nM | 24.5 nM |
| CO[C@@H]1C[C@@H](C(=O)N2Cc3ccccc3CC2C(=O)N[C@@H](CCCN=C(N)N)C(=O)O)N(C(=O)[C@H](CO)NC(=O)[C@@H](NC(=O)CNC(=O)[C@@H]2C[C@H](O)CN2C(=O)[C@@H]2CCCN2C(=O)[C@H](CCCN=C(N)N)NC(=O)[C@H](N)CCCN=C(N)N)c2cccs2)C1 (stereo partly drawn) | 2.12 nM | 3.98 nM | 186 nM |
| CCCO[C@@H]1C[C@@H](C(=O)N2C3CCCCC3C[C@H]2C(=O)N[C@@H](CCCN=C(N)N)C(=O)O)N(C(=O)[C@H](CO)NC(=O)[C@@H](NC(=O)CNC(=O)[C@@H]2C[C@H](O)CN2C(=O)[C@@H]2CCCN2C(=O)[C@H](CCCN=C(N)N)NC(=O)[C@H](N)CCCN=C(N)N)c2cccs2)C1 (stereo partly drawn) | 0.16 nM | 0.251 nM | 2.88 nM |
